The source of these data is ChEMBL document CHEMBL1944574, “Inhibition of monoamine oxidase by selected C6-substituted chromone derivatives” (Eur J Med Chem, 2012).

Molecules are shown by their SMILES.

The species named for one series is Homo sapiens. Put plainly: Selectivity index, ratio of IC50 for recombinant human monoamine oxidase A to IC50 for recombinant human monoamine oxidase B.
The target in series [1] is T1, Amine oxidase [flavin-containing] B (Homo sapiens, UniProt P27338).
T1 sequence (P27338 whole entry): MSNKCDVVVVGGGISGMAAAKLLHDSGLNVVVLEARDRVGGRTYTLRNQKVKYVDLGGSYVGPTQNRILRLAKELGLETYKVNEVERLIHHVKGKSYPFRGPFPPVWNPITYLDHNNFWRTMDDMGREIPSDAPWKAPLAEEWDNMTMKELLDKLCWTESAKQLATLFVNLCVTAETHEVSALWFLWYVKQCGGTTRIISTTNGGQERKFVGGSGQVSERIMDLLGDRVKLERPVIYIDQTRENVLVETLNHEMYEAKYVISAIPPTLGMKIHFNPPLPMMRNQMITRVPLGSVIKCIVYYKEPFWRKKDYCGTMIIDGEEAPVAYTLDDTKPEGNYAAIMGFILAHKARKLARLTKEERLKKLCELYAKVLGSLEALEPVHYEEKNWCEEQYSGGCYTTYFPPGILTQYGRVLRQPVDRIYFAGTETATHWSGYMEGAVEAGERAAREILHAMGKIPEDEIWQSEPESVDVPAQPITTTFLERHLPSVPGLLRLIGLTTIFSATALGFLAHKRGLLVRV
Put plainly: Inhibition of recombinant human monoamine oxidase B expressed in insect microsomes using kynuramine as substrate after 20 mins by fluorescence spectrophotometry. On the set-up: species or system Microsome. A digest of the protocol: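 Enzyme source: insect-cell microsomes with recombinant human MAO-A or MAO-B at 0.0075 mg protein/mL, with kynuramine as substrate. Six inhibitor concentrations (0–100 µM) spanned at least 3 log units. Incubation was 20 min at 37 °C, then stopped with 2 N NaOH. IC50 came from sigmoidal fits of initial rate versus log inhibitor, in triplicate, mean ± SD.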

For series [2], the target named is T2, Amine oxidase [flavin-containing] A (Homo sapiens, UniProt P21397).
T2 sequence (P21397 whole entry): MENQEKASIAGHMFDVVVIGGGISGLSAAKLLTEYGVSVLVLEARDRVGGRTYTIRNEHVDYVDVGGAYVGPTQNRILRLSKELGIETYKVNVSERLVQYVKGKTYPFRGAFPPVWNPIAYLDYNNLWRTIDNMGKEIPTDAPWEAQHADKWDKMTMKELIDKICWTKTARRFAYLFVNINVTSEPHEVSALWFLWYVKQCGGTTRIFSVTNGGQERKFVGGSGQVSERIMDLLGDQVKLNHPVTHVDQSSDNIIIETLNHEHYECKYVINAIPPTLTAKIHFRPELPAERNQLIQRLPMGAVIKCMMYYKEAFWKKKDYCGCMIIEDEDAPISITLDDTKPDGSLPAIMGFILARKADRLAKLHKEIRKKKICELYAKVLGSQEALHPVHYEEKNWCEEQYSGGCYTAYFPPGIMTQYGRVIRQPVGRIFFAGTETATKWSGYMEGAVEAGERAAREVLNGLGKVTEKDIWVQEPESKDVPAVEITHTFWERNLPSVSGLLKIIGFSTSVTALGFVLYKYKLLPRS
Briefly: Inhibition of recombinant human monoamine oxidase A expressed in insect microsomes using kynuramine as substrate after 20 mins by fluorescence spectrophotometry. Set-up: species or system Microsome. A digest of the protocol:
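Enzyme source: insect-cell microsomes with recombinant human MAO-A or MAO-B at 0.0075 mg protein/mL, with kynuramine as substrate. Buffer was potassium phosphate 100 mM, pH 7.4, made isotonic with 20.2 mM KCl. Six inhibitor concentrations (0–100 µM) spanned at least 3 log units. Incubation was 20 min at 37 °C, then stopped with 2 N NaOH. 4-Hydroxyquinoline was read by fluorescence ([…] nm as printed) against a 0.047–1.56 µM standard curve. IC50 came from sigmoidal fits of initial rate versus log inhibitor, in triplicate, mean ± SD.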

Series [3] has as its target T1, Amine oxidase [flavin-containing] B. Briefly: Competitive inhibition of recombinant human monoamine oxidase B at 0.064 uM preincubated for 15 to 60 mins before kynuramine substrate addition measured after 15 mins by Lineweaver-Burk plot analysis. As to conditions: 0.25 h; call rule not given here.
In series [4] the target is T2, Amine oxidase [flavin-containing] A. Put plainly: Competitive inhibition of recombinant human monoamine oxidase A at 0.190 uM preincubated for 15 to 60 mins before kynuramine substrate addition measured after 15 mins. As to conditions: 0.25 h, 0.19 µM.

As to `O=c1ccoc2ccc(OCc3ccccc3)cc12`, the Ratio IC50 in the series filed under Homo sapiens was 62. Besides, the IC50 (usually the concentration at which inhibition is half-maximal) in series [1] was 0.053 µM; in series [2], 3.3 µM.

Take `O=c1ccoc2ccc(OCc3ccc(C(F)(F)F)cc3)cc12`: the Ratio IC50 in the series filed under Homo sapiens was found to be 440. In addition, the IC50 in series [1] amounted to 0.002 µM; in series [2], 0.879 µM.

For `O=c1ccoc2ccc(OCc3ccc(Cl)cc3)cc12`, the IC50 in series [2] was 0.106 µM.

For `O=c1ccoc2ccc(OCc3ccc(F)cc3)cc12`, the concentration for half-maximal inhibition (IC50) in series [2] worked out at 0.322 µM.

In the case of `N#Cc1cccc(COc2ccc3occc(=O)c3c2)c1`, the Ratio IC50 in the series listed under Homo sapiens worked out at 3. Moreover, the IC50 in series [1] stood at 0.076 µM; in series [2], 0.255 µM.

As for `O=c1ccoc2ccc(OCc3cccc(F)c3)cc12`, the Ratio IC50 in the series filed under Homo sapiens came out at 95. Further, the IC50 in series [1] was 0.013 µM; in series [2], 1.23 µM.

Take `O=c1ccoc2ccc(OCCc3ccc(Br)cc3)cc12`: the Ratio IC50 in the series filed under Homo sapiens was found to be 18. The IC50 in series [1] was 0.027 µM; in series [2] it was 0.48 µM.

As to `O=c1ccoc2ccc(OCc3cccc(Cl)c3)cc12`, the Ratio IC50 in the series filed under Homo sapiens came to 118. In addition, the IC50 in series [1] stood at 0.0036 µM; in series [2] it was 0.424 µM.

Regarding `Cc1ccc(COc2ccc3occc(=O)c3c2)cc1`, in the series listed under Homo sapiens, the Ratio IC50 turned out to be 582. Moreover, the IC50 in series [1] is 0.006 µM; in series [2] it was 3.49 µM.

Consider `O=c1ccoc2ccc(OCc3cccc(Br)c3)cc12`, for which the Ratio IC50 in the series filed under Homo sapiens is 193. Further, the figures for the IC50 in series [1] and in series [2] were 0.002 µM and 0.386 µM, respectively.

`Cc1cccc(COc2ccc3occc(=O)c3c2)c1`: in the series listed under Homo sapiens, the Ratio IC50 came to 59. For the same molecule, the IC50 is 0.019 µM in series [1] and 1.13 µM in series [2].

Turning to `N#Cc1ccc(COc2ccc3occc(=O)c3c2)cc1`, the Ratio IC50 in the series listed under Homo sapiens was determined as 8. Besides, the IC50 in series [1] worked out at 0.022 µM; in series [2] it was 0.175 µM.

On to `O=c1ccoc2ccc(OCc3ccc(Br)cc3)cc12`, for which the Ratio IC50 in the series listed under Homo sapiens stood at 29. The IC50 in series [1] came to 0.0033 µM; in series [2], 0.095 µM. Also, the “inhibition (INH)” value in series [3] and in series [4] was “Active” in each case.

Consider `O=c1ccoc2ccc(OCCCc3ccccc3)cc12`, for which, in the series filed under Homo sapiens, the Ratio IC50 turned out to be 34. Moreover, the IC50 stood at 0.057 µM in series [1] and 1.91 µM in series [2].

Regarding `O=c1ccoc2ccc(OCCc3ccccc3)cc12`, the Ratio IC50 in the series listed under Homo sapiens amounted to 149. The IC50 in series [1] came to 0.021 µM; in series [2], 3.12 µM.
